Test results reported in ChEMBL document CHEMBL5653622 (Oncotarget, 2016).
The source made the active and inactive calls. The calls are words filed in the database; no cut-off is given here.

Experiments:
HT-29 [1] = assay: Induction of cell cycle arrest in human HT-29 cells assessed as phosphorylation of CDK1 on pY15 at 200 nM by Western blotting analysis; format: functional, cell-based
Procedure, shortened: (§1)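 HT29 colon cells treated with gemcitabine with or without inhibitor. Protein expression was read by western blotting with 50μg protein per lane.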

Mus musculus [2] = assay: In vivo inhibition of CHK1 in CRTac:Ncr-Fox1 mouse xenografted with human HT-29 cells assessed as increased phosphorylation of CHK1 on S296 at 100 mg/kg, iv administered for 24 hrs by Western blotting analysis; format: functional, organism-based
Procedure, shortened: (§2)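 HT29 s.c. xenografts in female athymic nude mice. Single gemcitabine dose 100mg/kg i.v. on day 0, then one inhibitor dose 50 or 100mg/kg p.o. (DPTW vehicle) 24h later. Tumors taken 24h after the last dose, western blotted, and signals quantified by normalizing to GAPDH.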

HT-29 [3] = assay: Antitumor activity against human HT-29 cells xenografted in CRTac:Ncr-Fox1 mouse assessed as tumor growth delay at 100 mg/kg, iv (reference value: 8.4 +/- 1.6 days); format: functional
Mus musculus [4] = assay: In vivo inhibition of CHK1 in CRTac:Ncr-Fox1 mouse xenografted with human HT-29 cells assessed as increased phosphorylation of CHK1 on S317 at 100 mg/kg, iv administered for 24 hrs by Western blotting analysis; format: functional, organism-based; procedure, shortened: as §2
HT-29 [5] = assay: Cytotoxicity against human HT-29 cells assessed as phosphorylation of CHK1 on S296 at 200 nM by Western blotting analysis; format: functional, cell-based; procedure, shortened: as §1
HT-29 [6] = assay: Cytotoxicity against human HT-29 cells assessed as phosphorylation of CHK1 on S345 at 200 nM by Western blotting analysis; format: functional, cell-based; procedure, shortened: as §1
HT-29 [7] = assay: Antitumor activity against human HT-29 cells xenografted in CRTac:Ncr-Fox1 mouse assessed as tumor growth delay at 100 mg/kg, iv (reference value: 7.2 +/- 1.8 days); format: functional
HT-29 [8] = assay: Antitumor activity against human HT-29 cells xenografted in CRTac:Ncr-Fox1 mouse assessed as tumor growth delay at 100 mg/kg, iv (reference value: […] +/- 5.2 days); format: functional
[9] = Toxicity in CRTac:Ncr-Fox1 mouse xenografted with human SW620 cells assessed as body weight at 100 mg/kg, iv administered for 9 days relative to control; format: organism-based, SW-620; conditions: in vivo, 216 h, time 9 day
Mus musculus [10] = assay: Effect on CHK1 in CRTac:Ncr-Fox1 athymic mouse xenografted with human Calu-6 cells assessed as phosphorylation of CHK1 at S345 at 100 mg/kg, iv in presence of carboplatin by Western blotting analysis; format: functional, organism-based
Procedure, shortened: (§3)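 Female CRTac:Ncr-Fox1(nu) athymic mice carried s.c. Calu6 xenografts. Tumors were taken 6h after the last inhibitor dose, lysed in CHAPS buffer, and immunoblotted with GAPDH as loading control.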

Mus musculus [11] = assay: In vivo inhibition of CHK1 in CRTac:Ncr-Fox1 mouse xenografted with human HT-29 cells assessed as increased phosphorylation of CDK1 on Y15 at 100 mg/kg, iv administered for 24 hrs by Western blotting analysis; format: functional, organism-based; procedure, shortened: as §2
Mus musculus [12] = assay: Effect on CHK1 in CRTac:Ncr-Fox1 athymic mouse xenografted with human Calu-6 cells assessed as phosphorylation of CHK1 at S296 at 100 mg/kg, iv in presence of carboplatin by Western blotting analysis; format: functional, organism-based; procedure, shortened: as §3
HT-29 [13] = assay: Cytotoxicity against human HT-29 cells assessed as phosphorylation of CHK1 on S280 at 200 nM by Western blotting analysis; format: functional, cell-based; procedure, shortened: as §1
Mus musculus [14] = assay: Effect on CHK1 in CRTac:Ncr-Fox1 athymic mouse xenografted with human Calu-6 cells assessed as phosphorylation of CHK1 at S317 at 100 mg/kg, iv in presence of carboplatin by Western blotting analysis; format: functional, organism-based; procedure, shortened: as §3
[15] = Toxicity in CRTac:Ncr-Fox1 mouse xenografted with human HT-29 cells assessed as body weight at 200 mg/kg, iv administered for 16 days relative to control; format: organism-based; conditions: in vivo, 384 h, time 16 day
Calu-6 = assay: Antitumor activity against human Calu-6 cells xenografted in CRTac:Ncr-Fox1 mouse assessed as tumor growth delay time at 100 mg/kg, iv in presence of carboplatin (reference value: 6.4 +/- 2.5 days); format: functional
HT-29 [16] = assay: Cytotoxicity against human HT-29 cells assessed as phosphorylation of CHK1 on S317 at 200 nM by Western blotting analysis; format: functional, cell-based; procedure, shortened: as §1

In the case of `Nc1ccn([C@@H]2O[C@H](CO)[C@@H](O)C2(F)F)c(=O)n1` [GEMCITABINE], the Activity (HT-29 [1]) is reported as “Active”, the Activity (Mus musculus [2]) is reported as “Active” and the Time (HT-29 [3]) is reported as 2.6 days. For the same compound, the Activity (Mus musculus [4]) was “Active”, the Activity (HT-29 [5]) was “Active” and the Activity (HT-29 [6]) was “Active”. For the same compound, the Time (HT-29 [7]) was 2.9 days, the Time (HT-29 [8]) was 0.3 days and the residual activity [9] was 95.7%. For the same compound, the Activity (Mus musculus [10]) was “Active”, the Activity (Mus musculus [11]) was “Active” and the Activity (Mus musculus [12]) was “Active”. For the same compound, the Activity (HT-29 [13]) was “Active”, the Activity (Mus musculus [14]) was “Active” and the residual activity [15] was 94.2%. For the same compound, the Time (Calu-6) was 0.7 days and the Activity (HT-29 [16]) was “Active”.
